Assays:
[1] = test system: T47D ductal carcinoma cell line; assay: Concentration-response proliferation assay, colloidal vs monomeric formulation; format: cell-based
Method in brief: (§1)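 Cells seeded at 10,000 cells/cm2 and left to adhere overnight, then dosed in RPMI 1640 with 10% charcoal-stripped FBS. Colloidal formulation: DMSO stock diluted 1000-fold into medium (0.1% DMSO). Monomeric formulation: stock diluted 10-fold in DMSO, then into medium giving 1% DMSO and 0.025% v/v polysorbate 80. Vehicle controls made the same way. Medium refreshed every 12 h over 72 h; cells washed; proliferation by MTS or DAPI nuclei counts, relative to untreated.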

[2] = known aggregators; not among compounds measured by DLS here; cited from earlier work
MCF7 = assay: Concentration-response proliferation assay, colloidal vs monomeric formulation; format: cell-based
Method in brief: as §1

BT474 = assay: as above; format: cell-based
Method in brief: as §1

MCF7 cells = conditions: cited from earlier work
MDA-MB-231 cells = assay: Concentration-response proliferation assay; format: cell-based
Method in brief: as §1

## C[C@@H](Oc1cc(-c2cnn(C3CCNCC3)c2)cnc1N)c1c(Cl)ccc(F)c1Cl [Crizotinib, crizotinib]
[1]
  concentration at which antiproliferative activity is lost: 10 µM
[2]
  CAC (critical aggregation concentration): 19.3 µM

## C[C@]12CC[C@@H]3c4ccc(O)cc4C[C@@H](CCCCCCCCC[S+]([O-])CCCC(F)(F)C(F)(F)F)[C@H]3[C@@H]1CC[C@@H]2O (stereo partly drawn) [Fulvestrant]
MCF7
  concentration at which loss of activity is observed: ≥ 1 µM
BT474
  concentration at which loss of activity is observed: ≥ 1 µM

## O=c1c(-c2ccc(O)cc2)coc2cc(O)cc(O)c12 [Genistein]
MCF7 cells
  concentration of maximum activity of bell-shaped curve: 50 µM

## CNC(=O)c1cc(Oc2ccc(NC(=O)Nc3ccc(Cl)c(C(F)(F)F)c3)cc2)ccn1 [Sorafenib, sorafenib]
MDA-MB-231 cells; 10 μM, colloidal formulation (0.1% DMSO, no UP 80), 72 h
  inhibition of cell proliferation: almost entirely eliminated
MDA-MB-231 cells; Homo sapiens, MDA-MB-231, 72 h, read-out: inhibition of proliferation
  inhibition at 10 µM: ~90%
MDA-MB-231 cells; colloidal formulation, MDA-MB-231
  concentration at which loss of activity is observed: ≥ 10 µM
[2]
  CAC (critical aggregation concentration): 3.5 µM

Reference: PMC3985758 (ACS Chemical Biology, 2014)
